Only a selection was taken, and hits are over-represented in it overall.
IDH1 mut inh: inhibitors of IDH1 R132H reductase, primary screen, biochemical, plate reader, single point; diaphorase/resazurin fluorescence, 60 min; actives 0.18% (n = 70,000); inhibition, % at 10 µM; in the data active = inhibition above about 34%; inconclusive = no clear call, values can overlap the other calls; inactive = below about 11%
Target sequence (O75874 whole entry R132H): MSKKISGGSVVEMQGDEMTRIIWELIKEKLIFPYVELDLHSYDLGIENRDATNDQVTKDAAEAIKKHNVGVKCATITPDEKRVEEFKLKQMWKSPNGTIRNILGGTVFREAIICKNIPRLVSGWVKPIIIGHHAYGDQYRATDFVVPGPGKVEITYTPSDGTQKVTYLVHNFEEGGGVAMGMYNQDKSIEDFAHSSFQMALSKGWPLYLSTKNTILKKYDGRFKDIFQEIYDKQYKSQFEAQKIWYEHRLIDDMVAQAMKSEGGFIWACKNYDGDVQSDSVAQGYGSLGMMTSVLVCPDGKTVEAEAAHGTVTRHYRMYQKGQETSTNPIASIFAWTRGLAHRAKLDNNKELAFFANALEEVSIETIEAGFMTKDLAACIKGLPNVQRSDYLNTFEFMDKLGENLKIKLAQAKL
KDM4C inh: inhibitors of GASC-1 (KDM4C) histone demethylase, primary screen, biochemical, single concentration HTS; Lysine-specific demethylase 4C (Homo sapiens), Q9H3R0; GST-KDM4C 2-372, H3K9me3 peptide, LANCE TR-FRET; inhibition, % at 12.5 µM; actives 0.15% (n = 96,000); AID 720574, 2013;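 active = mean replicate inhibition above about 25%, with at least 55% of replicates also reaching it, limit read from the data, passing the limit was not always enough; inconclusive = only one of those two conditions met; inactive = neither condition met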
Target sequence (Q9H3R0 2-372 limits assumed): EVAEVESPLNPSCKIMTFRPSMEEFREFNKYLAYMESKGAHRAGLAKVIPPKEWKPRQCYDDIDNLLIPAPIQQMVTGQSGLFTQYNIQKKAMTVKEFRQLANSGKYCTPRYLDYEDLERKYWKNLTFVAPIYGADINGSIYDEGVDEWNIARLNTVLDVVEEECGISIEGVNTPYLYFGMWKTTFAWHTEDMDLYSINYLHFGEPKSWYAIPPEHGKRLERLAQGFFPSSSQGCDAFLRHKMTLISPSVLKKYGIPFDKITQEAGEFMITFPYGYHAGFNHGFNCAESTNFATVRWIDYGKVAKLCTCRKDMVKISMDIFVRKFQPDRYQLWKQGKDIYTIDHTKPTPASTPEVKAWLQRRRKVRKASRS
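Test system – GST-tagged GASC-1 (JMJD2C) catalytic fragment, aa 2-372 · Medium – HEPES buffer, pH 7.5, plus ascorbate · Reagent – H3K9me3 peptide with Fe(II)/2OG · Compound – one test concentration per compound · Timing – 30 min reaction, 60 min detection, RT · Technique – TR-FRET with Eu antibody and ULight streptavidin, EDTA stop · Read-out basis – inhibition from TR-FRET ratio decrease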
T cruzi growth-1: T. cruzi intracellular proliferation inhibitors, primary screen, cell-based, beta-gal Tulahuen parasites, NIH3T3 host, luminescence. T. cruzi beta-gal in NIH3T3, GalScreen luminescence, 90 h. inhibition, % at 8.34 µM. actives 5.9% (n = 77,000). AID 624255, 2012;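 active = mean inhibition above about 93%, with at least 55% of replicates each passing it, limit read from the data, passing the limit was not always enough; inconclusive = only one of those two conditions holds; inactive = neither condition holds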
T cruzi growth-2: T. cruzi intracellular proliferation inhibitors, confirmation, cell-based, NIH3T3 host, beta-gal parasite, luminescence, cherry-pick; T. cruzi beta-gal in NIH3T3, GalScreen luminescence, 90 h; shares compounds with T cruzi growth-1; actives 72% (n = 5,600); inhibition, % at 8.35 µM;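 active = mean replicate inhibition above about 95% and at least 55% of replicates individually reaching it, limit read from the data; inconclusive = only one of the two criteria is met; inactive = neither criterion is met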
T cruzi growth-3: inhibitors of intracellular T. cruzi replication, confirmation, NIH3T3 host cells, beta-gal parasites, cherry-pick, set 2; T. cruzi beta-gal in NIH3T3, GalScreen luminescence, 90 h; shares compounds with T cruzi growth-1; AID 651740, 2012; inhibition, % at 2.09 µM; actives 21% (n = 5,600);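 active = mean inhibition above about 95%, with at least 55% of replicates also reaching it, limit read from the data; inconclusive = meets just one of the two conditions; inactive = meets neither condition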
NIH3T3 tox: cytotoxicity in mouse NIH/3T3 fibroblasts, confirmation, cytotoxicity control for T. cruzi proliferation inhibitor project, cell-based, cherry-pick, single point | actives 14% (n = 5,600) | cytotoxicity (signal decrease), % at 8.35 µM | shares compounds with T cruzi growth-1 | NIH/3T3 viability, CellTiter-Glo ATP luminescence, 90 h;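 active = mean signal decrease across replicates above about 35% based on untreated-well scatter, with enough replicates individually passing, limit read from the data; inconclusive = no rule stated though some were filed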
3T3 cytotox 2: NIH/3T3 fibroblast cytotoxicity, confirmation, cytotoxicity control, cell-based, cherry-pick, single point, set 2. shares compounds with T cruzi growth-1. NIH/3T3 viability, CellTiter-Glo ATP luminescence, 90 h. inhibition, % at 24.9 µM. actives 56% (n = 5,600). AID 651744, 2012;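 active = mean loss of cell viability signal at or above a set limit, and enough replicates individually reaching it; inconclusive = meets only the mean limit or only the replicate share; inactive = meets neither condition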
Of the large screens only hits and unclear results are named; the others gave an inactive call (follow-up assays come after a bar, where shown).

COCC#Cc1ccc([C@H]2[C@@H](CO)N3CCCCN(Cc4cccnc4)C[C@@H]23)cc1	T cruzi growth-1 101 (no result: IDH1 mut inh) | T cruzi growth-2 inactive | T cruzi growth-3 inactive | NIH3T3 tox inactive | 3T3 cytotox 2 inactive
COc1ccccc1S(=O)(=O)N1CC[C@@H]2[C@H]1c1cc(-c3cccc(C#N)c3)ccc1N(C)[C@H]2CO	T cruzi growth-1 106 (no result: IDH1 mut inh) | T cruzi growth-2 105 | T cruzi growth-3 inactive | NIH3T3 tox inconclusive | 3T3 cytotox 2 33
C[C@@H]1CN([C@@H](C)CO)C(=O)c2cccc(NC(=O)Nc3ccc(C(F)(F)F)cc3)c2O[C@H]1CN(C)Cc1ccc2c(c1)OCO2	T cruzi growth-1 inconclusive (no result: IDH1 mut inh, KDM4C inh) | T cruzi growth-2 105 | T cruzi growth-3 117 | NIH3T3 tox inactive | 3T3 cytotox 2 55
Cc1ccc(S(=O)(=O)NCC[C@H]2CC[C@@H](NC(=O)CC3CC3)[C@H](CO)O2)cc1	none
C[C@H]1CN([C@@H](C)CO)C(=O)c2c(c3ccccc3n2C)-c2ccccc2CO[C@@H]1CN(C)S(=O)(=O)c1cccc(F)c1	T cruzi growth-1 102 (no result: IDH1 mut inh) | T cruzi growth-2 108 | T cruzi growth-3 inactive | NIH3T3 tox inactive | 3T3 cytotox 2 27
O=C(Nc1sc2c(c1C(=O)NCc1ccco1)CCCC2)c1ccc(F)cc1	none (no result: KDM4C inh, T cruzi growth-1)
C[C@@H]1CN([C@@H](C)CO)C(=O)c2cccc(NC(=O)C3CCOCC3)c2O[C@H]1CN(C)C(=O)Nc1ccc(C(F)(F)F)cc1	T cruzi growth-1 99 | T cruzi growth-2 inactive | T cruzi growth-3 inactive | NIH3T3 tox inactive | 3T3 cytotox 2 29
CO[C@@H]1CN(C)C(=O)c2cc(NC(=O)c3ccccc3F)ccc2OC[C@H](C)N(C(=O)c2ccccc2F)C[C@@H]1C	T cruzi growth-1 102 | T cruzi growth-2 inactive | T cruzi growth-3 inactive | NIH3T3 tox inactive | 3T3 cytotox 2 40
CCOc1ccc(NC(=O)C(C)Sc2ncnc3sc(-c4ccccc4)cc23)cc1 (configuration not stated)	none (no result: KDM4C inh, T cruzi growth-1)
COc1ccc(NC(=O)N2CCCCN3[C@@H](CO)[C@@H](c4ccc(-c5ccccc5F)cc4)[C@@H]3C2)cc1	none (no result: IDH1 mut inh)
Cc1sc(NC(=O)c2cc(-c3cccnc3)nc3ccc(Cl)cc23)c(C(N)=O)c1-c1ccccc1	none (no result: KDM4C inh, T cruzi growth-1)
CC1CCC2(C)C(C(=O)O)=CCCC2C1(C)CCC1=CC(=O)OC1O (configuration not stated)	none (no result: KDM4C inh, T cruzi growth-1)
CC(C)C#Cc1ccc([C@@H]2[C@H]3CN(C(=O)Nc4ccccc4)CCCCN3[C@H]2CO)cc1	T cruzi growth-1 inconclusive (no result: IDH1 mut inh) | T cruzi growth-2 inactive | T cruzi growth-3 inactive | NIH3T3 tox 88 | 3T3 cytotox 2 106
O=C(CC1(O)C(=O)N(Cc2ccccc2)c2ccccc21)c1cc2ccccc2oc1=O (configuration not stated)	none (no result: KDM4C inh, T cruzi growth-1)
CN(CC(=O)Nc1cccc2ccccc12)S(=O)(=O)c1ccc(F)cc1	none (no result: KDM4C inh, T cruzi growth-1)
C[C@@H]1CCCCO[C@H](CN(C)Cc2ccc(C(F)(F)F)cc2)[C@@H](C)CN([C@H](C)CO)C(=O)c2cc(NC(=O)Nc3ccccc3)ccc2O1	T cruzi growth-1 96 | T cruzi growth-2 98 | T cruzi growth-3 111 | NIH3T3 tox inactive | 3T3 cytotox 2 inactive
C[C@@H]1CN([C@@H](C)CO)S(=O)(=O)c2ccc(C#Cc3ccccc3)cc2O[C@@H]1CN(C)S(C)(=O)=O	none
COc1ccc([N+](=O)[O-])cc1NC(=O)CN(c1cc(C(F)(F)F)ccc1Cl)S(C)(=O)=O	none (no result: KDM4C inh, T cruzi growth-1)
CCC1(C)Cc2ccccc2-c2nc(NCCCO)n(-c3ccc(C)cc3)c(=O)c21 (configuration not stated)	none (no result: KDM4C inh, T cruzi growth-1)
CC(=O)c1cccc(NC(=O)C(C)NS(=O)(=O)c2ccc(F)cc2)c1 (configuration not stated)	none (no result: KDM4C inh, T cruzi growth-1)
CC(C)(O)C#Cc1ccc([C@H]2[C@H]3CN(Cc4ccccc4F)CCCCN3[C@H]2CO)cc1	none (no result: IDH1 mut inh)
COc1ccc(NC(=O)Nc2ccc3c(c2)C(=O)N([C@H](C)CO)C[C@@H](C)[C@@H](CN(C)C(=O)NC2CCCCC2)OCCCC[C@@H](C)O3)cc1	none (no result: T cruzi growth-1)
CS(=O)(=O)N(CC(=O)Nc1ccc(Br)cc1)c1cc(Cl)cc(Cl)c1	none (no result: KDM4C inh, T cruzi growth-1)
C[C@H](CO)N1C[C@H](C)[C@H](CN(C)Cc2ccncc2)Oc2cc(Br)ccc2S1(=O)=O	none (no result: IDH1 mut inh, KDM4C inh)
C[C@H](CO)N1C[C@H](C)[C@@H](CN(C)C(=O)c2ccccc2)Oc2cc(C#CC3CC3)ccc2S1(=O)=O	none
COc1ccc(OCC(=O)Nc2cc(OC)c(Cl)cc2OC)cc1	none (no result: KDM4C inh, T cruzi growth-1)
CS(=O)(=O)N1CCCCN2[C@H](CO)[C@@H](c3ccc(C#Cc4ccccn4)cc3)[C@H]2C1	T cruzi growth-1 inconclusive (no result: IDH1 mut inh) | T cruzi growth-2 inactive | T cruzi growth-3 inactive | NIH3T3 tox inactive | 3T3 cytotox 2 inactive
C[C@H]1CN([C@@H](C)CO)C(=O)c2cc(NC(=O)CCCN(C)C)ccc2O[C@@H]1CN(C)S(C)(=O)=O	T cruzi growth-1 104 | T cruzi growth-2 inactive | T cruzi growth-3 inactive | NIH3T3 tox inactive | 3T3 cytotox 2 inactive
O=C(COc1ccc(S(=O)(=O)N2CCCC2)cc1Cl)Nc1ccccc1F	none (no result: KDM4C inh, T cruzi growth-1)
C[C@@H]1CCCCO[C@@H](CN(C)S(=O)(=O)c2ccc(Cl)cc2)[C@@H](C)CN([C@@H](C)CO)C(=O)c2cc(NC(=O)Nc3ccc4c(c3)OCO4)ccc2O1	T cruzi growth-1 97 (no result: IDH1 mut inh) | T cruzi growth-2 105 | T cruzi growth-3 inactive | NIH3T3 tox inactive | 3T3 cytotox 2 inactive
C[C@@H]1CN([C@@H](C)CO)S(=O)(=O)c2ccc(-c3ccc(F)cc3)cc2O[C@@H]1CN(C)Cc1cccc(F)c1	none
CCOC(=O)c1c(NC(=O)Cn2cnc3sc(C)c(C)c3c2=O)sc(C)c1C	none (no result: KDM4C inh, T cruzi growth-1)
Cc1ccc(OCC(=O)Nc2ccc3c(c2)oc2ccccc23)cc1[N+](=O)[O-]	none (no result: KDM4C inh, T cruzi growth-1)
C[C@H](CO)N1C[C@H](C)[C@@H](CN(C)Cc2cncnc2)Oc2cc(C3=CCCCC3)ccc2S1(=O)=O	none (no result: IDH1 mut inh)

Bioassay records deposited in PubChem by Broad Institute.
